Columns and labels:
Rattus norvegicus [1] = test: Mean urinary output in rats when compound administered at 80 mg/kg po and vehicle dosed at 297.03 umol/kg; assay type: ADME, organism-based, Urine; design: dose 80 mg/kg, route oral; conditions: in vivo
Outline: (§1)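 Water-loaded male Sprague-Dawley rats (HC/CFY, 175-200 g) fasted and without water for 18 h. Oral gavage of 2.5-160 mg/kg in 1% CMC with 0.1% Tween 80, then distilled water 2.5 mL/100 g po. Urine collected 6 h in metabolic cages, mean output in mL/6 h/kg bw. Unpaired Student t-test against vehicle; dose-response by linear regression.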

Rattus norvegicus [2] = test: Urinary sodium 4 hr after the compound was administered 100 mg/kg po in rat; assay type: ADME, organism-based, Urine; design: dose 100 mg/kg, route oral; conditions: in vivo
Outline: (§2)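 Onset and duration study in fasted, water-loaded male Sprague-Dawley rats housed two per metabolic cage, six pairs per group. Single oral dose given, then water 2.5 mL/100 g po. Urine volume and sodium (flame photometry) measured over 0-1, 1-2, 2-3, 3-4 and 4-6 h intervals. Mean values compared with vehicle by Student t-test.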

Rattus norvegicus [3] = test: Mean urinary output in rats when compound administered at 40 mg/kg po and vehicle dosed at 148.52 umol/kg; assay type: ADME, organism-based, Urine; design: dose 40 mg/kg, route oral; conditions: in vivo; outline: as §1
Rattus norvegicus [4] = test: Mean urinary output in rats when compound administered at 0 mg/kg po and vehicle dosed at 0 umol/kg; assay type: ADME, organism-based, Urine; design: dose 0 mg/kg, route oral; conditions: in vivo; outline: as §1
Rattus norvegicus [5] = test: Mean urinary output in rats when compound administered at 160 mg/kg po and vehicle dosed at 594.07 umol/kg; assay type: ADME, organism-based, Urine; design: dose 160 mg/kg, route oral; conditions: in vivo; outline: as §1
Rattus norvegicus [6] = test: Mean sodium excretion in rats when compound administered at 20 mg/kg po and vehicle dosed at 74.26 umol/kg; assay type: ADME, organism-based; design: dose 20 mg/kg, route oral; conditions: in vivo
Outline: (§3)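 Male Sprague-Dawley rats (HC/CFY, 175-200 g) fasted and water-deprived 18 h before and during the test. Dosed by gavage at 2.5-160 mg/kg in 1% carboxymethyl cellulose/0.1% Tween 80, 0.5 mL/100 g bw. Immediately hydrated with water (2.5 mL/100 g bw, po). Urine collected 6 h in metabolic cages; Na+ and K+ by flame photometry; mean mequiv/6 h/kg bw; nonpaired Student t-test.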

Rattus norvegicus [7] = test: Urinary sodium 6 hr after the compound was administered 100 mg/kg po in rat; assay type: ADME, organism-based, Urine; design: dose 100 mg/kg, route oral; conditions: in vivo; outline: as §2
Rattus norvegicus [8] = test: Mean sodium excretion in rats when compound administered at 0 mg/kg po and vehicle dosed at 0 umol/kg; assay type: ADME, organism-based; design: dose 0 mg/kg, route oral; conditions: in vivo; outline: as §3
Rattus norvegicus [9] = test: Mean potassium excretion in rats when compound administered at 20 mg/kg po and vehicle dosed at 74.26 umol/kg; assay type: ADME, organism-based; design: dose 20 mg/kg, route oral; conditions: in vivo
Outline: (§4)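 Male Sprague-Dawley rats (HC/CFY, 175-200 g), no food or water for 18 h before and during the test. Single gavage dose (2.5-160 mg/kg; vehicle 1% carboxymethyl cellulose/0.1% Tween 80, 0.5 mL/100 g bw), then distilled water 2.5 mL/100 g bw po. Individual metabolic cages, 6 h urine. K+ by flame photometry, Cl- colorimetric, as mequiv/6 h/kg bw; unpaired Student t-test vs control.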

Rattus norvegicus [10] = test: Mean potassium excretion in rats when compound administered at 5 mg/kg po and vehicle dosed at 18.56 umol/kg; assay type: ADME, organism-based; design: dose 5 mg/kg, route oral; conditions: in vivo; outline: as §3
Rattus norvegicus [11] = test: Mean Chlorine excretion in rats when compound administered at 160 mg/kg po and vehicle dosed at 594.07 umol/kg; assay type: ADME, organism-based; design: dose 160 mg/kg, route oral; conditions: in vivo; outline: as §4
Rattus norvegicus [12] = test: Urinary sodium 1 hr after the compound was administered 100 mg/kg po in rat; assay type: ADME, organism-based, Urine; design: dose 100 mg/kg, route oral; conditions: in vivo; outline: as §2
Rattus norvegicus [13] = test: Dose required to produce an excretion of 2 mequiv of Na+/kg bw/6h vs control groups; assay type: functional
Outline: (§5)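 Male Sprague-Dawley rats (HC/CFY, 175-200 g), fasted and water-deprived 18 h before and during the test. Compound dosed by gavage in 1% carboxymethyl cellulose/0.1% Tween 80, then water load 2.5 mL/100 g bw po. Urine collected 6 h in metabolic cages; Na+ by flame photometry. Effective doses vs vehicle controls derived by linear regression of dose-response data.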

Rattus norvegicus [14] = test: Mean urinary output in rats when compound administered at 10 mg/kg po and vehicle dosed at 37.13 umol/kg; assay type: ADME, organism-based, Urine; design: dose 10 mg/kg, route oral; conditions: in vivo; outline: as §1
Rattus norvegicus [15] = test: Urinary sodium 3h after the compound was administered 100 mg/kg po in rat; assay type: ADME, organism-based, Urine; design: dose 100 mg/kg, route oral; conditions: in vivo; outline: as §2
Rattus norvegicus [16] = test: Mean urinary output in rats when compound administered at 2.5 mg/kg po and vehicle dosed at 9.28 umol/kg; assay type: ADME, organism-based, Urine; design: dose 2.5 mg/kg, route oral; conditions: in vivo; outline: as §1
Rattus norvegicus [17] = test: Volume of urine 4 hr after the compound was administered 100 mg/kg po in rat; assay type: ADME, organism-based; design: dose 100 mg/kg, route oral; conditions: in vivo
Outline: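 Onset/duration protocol: male Sprague-Dawley rats (HC/CFY, 175-200 g), food and water withdrawn for 18 h before and during the test. Single gavage dose in 1% carboxymethyl cellulose/0.1% Tween 80 (0.5 mL/100 g bw), then distilled water load (2.5 mL/100 g bw po). Two rats per metabolic cage, six pairs per group. Urine collected at 0-1, 1-2, 2-3, 3-4 and 4-6 h; Na+ by flame photometry. Vehicle controls; nonpaired Student t-test.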

Rattus norvegicus [18] = test: Mean Chlorine excretion in rats when compound administered at 0 mg/kg po and vehicle dosed at 0 umol/kg; assay type: ADME, organism-based; design: dose 0 mg/kg, route oral; conditions: in vivo
Rattus norvegicus [19] = test: Mean Chlorine excretion in rats when compound administered at 40 mg/kg po and vehicle dosed at 148.52 umol/kg; assay type: ADME, organism-based; design: dose 40 mg/kg, route oral; conditions: in vivo; outline: as §4
Rattus norvegicus [20] = species on record: Rattus norvegicus; test: Mean urinary output in rats (Control/Drug treatment value); value 24.2/47.6; assay type: ADME, organism-based, Urine; conditions: in vivo
Outline: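 Water-loaded male Sprague-Dawley rats (HC/CFY, 175-200 g), eight per group, deprived of food and water 18 h. Single oral gavage of 20-25 mg/kg (some 10 mg/kg) in 1% CMC/0.1% Tween 80, then distilled water 2.5 mL/100 g bw po. Cumulative urine over 6 h in metabolic cages; mean mL/6 h/kg bw vs vehicle group.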

Rattus norvegicus [21] = test: Mean Chlorine excretion in rats when compound administered at 80 mg/kg po and vehicle dosed at 297.03 umol/kg; assay type: ADME, organism-based; design: dose 80 mg/kg, route oral; conditions: in vivo; outline: as §4
[22] = Acute toxicity in mice when given po; assay type: organism-based; conditions: mouse, in vivo, read-out: DL50 (the source's name)
Outline: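 Male Swiss mice (SPF, HC/CFLP strain, 20–25 g), oral dosing; mortality followed over 15 days; LD50 derived by the Litchfield and Wilcoxon method.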

Rattus norvegicus [23] = test: Mean potassium excretion in rats when compound administered at 10 mg/kg po and vehicle dosed at 37.13 umol/kg; assay type: ADME, organism-based; design: dose 10 mg/kg, route oral; conditions: in vivo; outline: as §4
Rattus norvegicus [24] = test: Mean sodium excretion in rats when compound administered at 10 mg/kg po and vehicle dosed at 37.13 umol/kg; assay type: ADME, organism-based; design: dose 10 mg/kg, route oral; conditions: in vivo; outline: as §3
Rattus norvegicus [25] = test: Mean sodium excretion in rats when compound administered at 160 mg/kg po and vehicle dosed at 594.07 umol/kg; assay type: ADME, organism-based; design: dose 160 mg/kg, route oral; conditions: in vivo; outline: as §3
Rattus norvegicus [26] = test: Mean sodium excretion in rats when compound administered at 80 mg/kg po and vehicle dosed at 297.03 umol/kg; assay type: ADME, organism-based; design: dose 80 mg/kg, route oral; conditions: in vivo; outline: as §3
Rattus norvegicus [27] = test: Mean Chlorine excretion in rats when compound administered at 10 mg/kg po and vehicle dosed at 37.13 umol/kg; assay type: ADME, organism-based; design: dose 10 mg/kg, route oral; conditions: in vivo; outline: as §4
Rattus norvegicus [28] = test: Mean sodium excretion in rats when compound administered at 40 mg/kg po and vehicle dosed at 148.52 umol/kg; assay type: ADME, organism-based; design: dose 40 mg/kg, route oral; conditions: in vivo; outline: as §3
Rattus norvegicus [29] = species on record: Rattus norvegicus; test: Dose required to produce increase in 50 % in urine production vs control groups; assay type: functional; conditions: Rattus norvegicus, Urine; outline: as §5
[30] = Ratio of Na+ to K+ excretion at dose; assay type: ADME
Outline: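 Water-loaded fasted male Sprague-Dawley rats dosed orally in CMC/Tween 80 vehicle and hydrated with water 2.5 mL/100 g. Na+ and K+ in urine pooled over 6 h measured by flame photometry. Na+/K+ excretion ratio computed for each dose; Student t-test against control.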

Rattus norvegicus [31] = test: Mean potassium excretion in rats when compound administered at 0 mg/kg po and vehicle dosed at 0 umol/kg; assay type: ADME, organism-based; design: dose 0 mg/kg, route oral; conditions: in vivo; outline: as §4

**Q.** For `CCc1nc2c(nc1C)C(N)=NS(=O)(=O)N2CC`, which V (Rattus norvegicus [1]) is on record?
**A.** The V was 62.99 ml 6hr-1 (kg of body weight)-1.

**Q.** What about the “Urinary Na+” value (Rattus norvegicus [2]) of the same compound?
**A.** Its value is 0.27 m equiv.

**Q.** What about the V (Rattus norvegicus [3]) of the same compound?
**A.** The V was 59.12 ml 6hr-1 (kg of body weight)-1.

**Q.** And the V (Rattus norvegicus [4])?
**A.** The V was 21.96 ml 6hr-1 (kg of body weight)-1.

**Q.** What about the V (Rattus norvegicus [5]) of the same compound?
**A.** Its V is 74.26 ml 6hr-1 (kg of body weight)-1.

**Q.** And the Na (Rattus norvegicus [6])?
**A.** The Na was 1.7 m equiv 6hr-1 kg-1 (body weight)-1.

**Q.** And the “Urinary Na+” value (Rattus norvegicus [7])?
**A.** The value was 0.16 m equiv.

**Q.** What about the Na (Rattus norvegicus [8]) of the same compound?
**A.** Its Na is 0.43 m equiv 6hr-1 kg-1 (body weight)-1.

**Q.** And the K (Rattus norvegicus [9])?
**A.** The K was 0.63 m equiv 6hr-1 kg-1 (body weight)-1.

**Q.** And the K (Rattus norvegicus [10])?
**A.** The K was 0.52 m equiv 6hr-1 kg-1 (body weight)-1.

**Q.** What about the Cl- (Rattus norvegicus [11]) of the same compound?
**A.** The Cl- was 9.28 m equiv 6hr-1 kg-1 (body weight)-1.

**Q.** What about the “Urinary Na+” value (Rattus norvegicus [12]) of the same compound?
**A.** The value was 0.15 m equiv.

**Q.** And the ED2 (Rattus norvegicus [13])?
**A.** Its ED2 is 14.62 mg/kg.

**Q.** What about the V (Rattus norvegicus [14]) of the same compound?
**A.** The V was 32.6 ml 6hr-1 (kg of body weight)-1.

**Q.** And the “Urinary Na+” value (Rattus norvegicus [15])?
**A.** The value was 0.56 m equiv.

**Q.** And the V (Rattus norvegicus [16])?
**A.** Its V is 20.52 ml 6hr-1 (kg of body weight)-1.

**Q.** And the Urine volume (Rattus norvegicus [17])?
**A.** The Urine volume was 2.71 mL.

**Q.** And the Cl- (Rattus norvegicus [18])?
**A.** Its Cl- is 1.02 m equiv 6hr-1 kg-1 (body weight)-1.

**Q.** What about the Cl- (Rattus norvegicus [19]) of the same compound?
**A.** The Cl- was 6.37 m equiv 6hr-1 kg-1 (body weight)-1.

**Q.** And the V (Rattus norvegicus [20])?
**A.** Its V is 2.

**Q.** What about the Cl- (Rattus norvegicus [21]) of the same compound?
**A.** The Cl- was 8.04 m equiv 6hr-1 kg-1 (body weight)-1.

**Q.** What about the LD50 [22] of the same compound?
**A.** The LD50 was 1840 mg/kg.

**Q.** And the K (Rattus norvegicus [23])?
**A.** Its K is 0.72 m equiv 6hr-1 kg-1 (body weight)-1.

**Q.** What about the Na (Rattus norvegicus [24]) of the same compound?
**A.** Its Na is 1.21 m equiv 6hr-1 kg-1 (body weight)-1.

**Q.** What about the Na (Rattus norvegicus [25]) of the same compound?
**A.** Its Na is 6.14 m equiv 6hr-1 kg-1 (body weight)-1.

**Q.** What about the Na (Rattus norvegicus [26]) of the same compound?
**A.** Its Na is 5.1 m equiv 6hr-1 kg-1 (body weight)-1.

**Q.** What about the Cl- (Rattus norvegicus [27]) of the same compound?
**A.** Its Cl- is 2.67 m equiv 6hr-1 kg-1 (body weight)-1.

**Q.** What about the Na (Rattus norvegicus [28]) of the same compound?
**A.** Its Na is 3.63 m equiv 6hr-1 kg-1 (body weight)-1.

**Q.** What about the ED50 (Rattus norvegicus [29]) of the same compound?
**A.** Its ED50 is 9.17 mg/kg.

**Q.** And the Ratio [30]?
**A.** The Ratio was 2.43 [middle of 8 runs].

**Q.** And the K (Rattus norvegicus [31])?
**A.** The K was 0.49 m equiv 6hr-1 kg-1 (body weight)-1.
